The test system of assay [1] is HT-29. The experiment in a line: Cytotoxicity against human HT-29 cells assessed as growth inhibition after 48 hrs by resazurin assay. To be noted: for IC50: HT-29, 48 h. The assay is classed as functional, cell-based. Put shortly: (§1)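 HCT116 or HT29 seeded at 2000 cells/well, grown 24 h, then given fresh complete McCoy's 5A (5% FBS, 0.1% DMSO final) containing serial compound concentrations for 48 h. Resazurin was added for 16 h and fluorescence read at ex 544/em 595 nm as a measure of living cells. IC50 was calculated by the Logit approach; values are mean ± SD.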
On the technique in general: Alamar Blue is a resazurin reagent that responds to reducing activity.

For assay [2], the system named is HCT-116. The experiment in a line: Cytotoxicity against human HCT116 cells assessed as growth inhibition after 48 hrs by resazurin assay. The class given is functional, cell-based. To be noted: for IC50: HCT-116, 48 h. The essentials:
as §1

Assay [3] relates to HCT-116. The experiment in a line: Induction of apoptosis in human HCT116 cells assessed as ratio of Bax to Bcl-2 expression at 20 uM after 72 hrs by Western blot analysis relative to control. The assay is classed as functional. The essentials: (§2)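 HCT116 only, seeded at 8 × 10⁴ cells/ml in 15 cm dishes for 24 h, then treated for 72 h at 20 µM or at 5, 10 and 20 µM. Lysed in Triton lysis buffer (pH 7.5) with inhibitors, sonicated, and protein assayed by BCA. Western blots were developed by ECL. Band intensities were normalized to β-actin, as means of three independent experiments; the Bax/Bcl-2 ratio was expressed relative to untreated control.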
(Immunoblotting shows a protein as a band on a membrane.)

Assay [4] has as its system HCT-116. Briefly: Induction of apoptosis in human HCT116 cells assessed as increase in Bax expression at 20 uM after 72 hrs by Western blot analysis. The assay is classed as functional, cell-based. Put shortly: as §2
Assay [5] deals with HCT-116. Briefly: Induction of apoptosis in human HCT116 cells assessed as reduction in Bcl-2 expression at 20 uM after 72 hrs by Western blot analysis. The class given is functional, cell-based. Put shortly:
as §2

For assay [6], the system named is HCT-116. The experiment in a line: Induction of apoptosis in human HCT116 cells assessed as effect on HSP-70 expression at 20 uM after 72 hrs by Western blot analysis. The class given is functional, cell-based. The essentials: as §2
Assay [7] relates to HCT-116. The experiment in a line: Induction of apoptosis in human HCT116 cells assessed as effect on HSP-90 expression at 20 uM after 72 hrs by Western blot analysis. The class given is functional, cell-based. Put shortly: as §2
The subject of assay [8] is HCT-116. Briefly: Induction of apoptosis in human HCT116 cells assessed as PARP cleavage at 20 uM after 72 hrs by Western blot analysis. The assay is classed as functional, cell-based. Put shortly:
as §2

Assay [9] deals with HCT-116. Briefly: Induction of apoptosis in human HCT116 cells assessed as caspase-3 activation at 20 uM after 72 hrs by Western blot analysis. The class given is functional, cell-based. Put shortly:
as §2

Assay [10] addresses Epidermal growth factor receptor (Homo sapiens) (UniProt P00533). The experiment in a line: Inhibition of EGFR signaling in human HCT116 cells assessed as effect on CDK2 expression at 20 uM after 24 hrs by Western blot analysis. The class given is cell-based. To be noted: HCT-116.
For assay [11] the target is unchanged. Briefly: Inhibition of EGFR signaling in human HCT116 cells assessed as effect on CDK4 expression at 20 uM after 24 hrs by Western blot analysis. The assay is classed as cell-based. As to conditions: HCT-116.
Assay [12] has the same target. Briefly: Inhibition of EGFR signaling in human HCT116 cells assessed as inhibition of Rb expression at 20 uM after 24 hrs by Western blot analysis. The assay is classed as cell-based. As to conditions: HCT-116.
For assay [13] the target is unchanged. Briefly: Inhibition of EGFR signaling in human HCT116 cells assessed as inhibition of cyclin E1 expression at 20 uM after 24 hrs by Western blot analysis. The class given is cell-based. As to conditions: HCT-116.
Assay [14] has the same target. The experiment in a line: Inhibition of EGFR signaling in human HCT116 cells assessed as inhibition of cyclin D1 expression at 20 uM after 24 hrs by Western blot analysis. The assay is classed as cell-based. To be noted: HCT-116.
The target is the same in assay [15]. Briefly: Inhibition of EGFR signaling in human HCT116 cells assessed as induction of p21 WAF-1/CIP-1 expression at 20 uM after 24 hrs by Western blot analysis relative to control. The assay is classed as cell-based. To be noted: HCT-116.
Assay [16] concerns HT-29. The experiment in a line: Cell cycle arrest in human HT-29 cells assessed as increase in G2/M population at 20 uM after 24 hrs by flow cytometry relative to control. The class given is functional. Put shortly: (§3)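 HCT116 or HT29 cells seeded at 4 × 10⁴ cells/ml in 6-well plates and left 24 h to attach, then exposed for 24 h in complete McCoy's 5A (5% FBS) with 0.1% DMSO final, at 5, 10 or 20 µM. Floating and trypsinized cells were pooled, PBS-washed, fixed overnight in 70% ethanol at 4 °C and stained with PI/RNase for 15 min at room temperature. Flow DNA content gave G0/G1, S and G2/M fractions as fold of control, from three independent assays.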

In assay [17] the test system is HCT-116. The experiment in a line: Cell cycle arrest in human HCT116 cells assessed as increase in G2/M population at 20 uM after 24 hrs by flow cytometry relative to control. The assay is classed as functional. The essentials: as §3
(A flow cytometer gives signals particle by particle.)

In assay [18] the test system is HCT-116. Briefly: Inhibition of EGFR protein expression in human HCT116 cells at 20 uM after 72 hrs by Western blot analysis. The class given is functional, cell-based. Put shortly: (§4)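 HCT116 or HT29 seeded at 8 × 10⁴ cells/ml in 15 cm dishes for 24 h, then treated for 72 h at 20 µM or at 5, 10 and 20 µM. Whole-cell lysates were made in Tris-HCl/NaCl/Triton buffer with phosphatase and protease inhibitors (pH 7.5), sonicated and cleared at 10,000g; protein was measured by BCA. Blots were blocked in 5% milk/TBST and developed by ECL. P-EGFR(Tyr1068) and total EGFR bands were normalized to β-tubulin, as means of three experiments.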

Assay [19] relates to HT-29. The experiment in a line: Inhibition of EGFR protein expression in human HT-29 cells at 20 uM after 72 hrs by Western blot analysis. The assay is classed as functional, cell-based. Put shortly: as §4
In assay [20] the target is Epidermal growth factor receptor (Homo sapiens) (UniProt P00533). Briefly: Inhibition of EGFR phosphorylation at Tyr1068 residue in human HCT116 cells at 20 uM after 72 hrs by Western blot analysis. The assay is classed as cell-based. To be noted: HCT-116. Put shortly:
as §4

For assay [21] the target is unchanged. Briefly: Inhibition of EGFR phosphorylation at Tyr1068 residue in human HT-29 cells at 20 uM after 72 hrs by Western blot analysis. The class given is cell-based. The essentials: as §4

Active and inactive are the calls of the source. The calls are words filed in the database; no cut-off is given here.

Chain of Epidermal growth factor receptor (Homo sapiens) (P00533 whole entry): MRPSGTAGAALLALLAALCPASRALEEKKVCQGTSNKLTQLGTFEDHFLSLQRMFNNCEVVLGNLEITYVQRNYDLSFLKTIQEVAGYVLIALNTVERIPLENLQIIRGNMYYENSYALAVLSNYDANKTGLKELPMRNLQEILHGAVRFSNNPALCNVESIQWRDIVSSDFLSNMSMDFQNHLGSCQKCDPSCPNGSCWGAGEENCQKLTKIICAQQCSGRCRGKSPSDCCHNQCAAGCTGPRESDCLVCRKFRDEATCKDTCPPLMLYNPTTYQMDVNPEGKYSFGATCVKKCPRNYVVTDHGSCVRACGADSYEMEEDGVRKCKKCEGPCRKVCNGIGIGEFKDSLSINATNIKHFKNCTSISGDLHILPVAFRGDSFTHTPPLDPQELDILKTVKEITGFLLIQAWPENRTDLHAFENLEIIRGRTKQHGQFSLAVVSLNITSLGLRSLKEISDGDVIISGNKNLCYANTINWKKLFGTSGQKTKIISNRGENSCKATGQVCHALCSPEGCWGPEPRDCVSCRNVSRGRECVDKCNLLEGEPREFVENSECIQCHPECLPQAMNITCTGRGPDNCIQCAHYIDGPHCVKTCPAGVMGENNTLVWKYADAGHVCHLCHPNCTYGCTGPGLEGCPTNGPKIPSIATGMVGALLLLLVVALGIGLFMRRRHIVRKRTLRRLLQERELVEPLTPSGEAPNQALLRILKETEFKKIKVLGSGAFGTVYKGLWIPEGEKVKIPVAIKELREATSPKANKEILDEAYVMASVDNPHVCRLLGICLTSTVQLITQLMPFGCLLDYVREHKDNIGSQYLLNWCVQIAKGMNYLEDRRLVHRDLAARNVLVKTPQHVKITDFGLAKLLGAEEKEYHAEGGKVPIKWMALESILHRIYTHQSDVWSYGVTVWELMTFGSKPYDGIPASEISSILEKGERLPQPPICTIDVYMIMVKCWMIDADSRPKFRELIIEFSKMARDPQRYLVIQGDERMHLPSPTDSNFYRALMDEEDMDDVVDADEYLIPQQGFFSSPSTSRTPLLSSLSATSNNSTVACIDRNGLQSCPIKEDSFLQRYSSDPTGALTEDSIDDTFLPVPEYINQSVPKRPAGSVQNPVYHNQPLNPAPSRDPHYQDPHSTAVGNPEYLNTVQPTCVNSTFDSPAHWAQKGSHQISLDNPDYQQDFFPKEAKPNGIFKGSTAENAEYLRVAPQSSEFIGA

As to `CCCNc1nc(/C=C/c2ccc(OC)c(OC)c2)cc(/C=C/c2ccc(OC)c(OC)c2)n1`, in assay [1], the “growth inhibition (GI)” value is “Dose-dependent effect” and the half-inhibitory concentration (IC50) was over 100 µM. Also, in assay [2], the “growth inhibition (GI)” value was “Dose-dependent effect” and the IC50 was determined as 28 µM.
Regarding `CCCNc1nc(/C=C/c2cc(OC)c(OC)c(OC)c2)cc(/C=C/c2cc(OC)c(OC)c(OC)c2)n1`, the IC50 in assay [1] is over 100 µM. In [2], the “growth inhibition (GI)” value was “Dose-dependent effect” and the half-inhibitory concentration (IC50) was 21.9 µM.
For the compound `CCNc1nc(/C=C/c2ccc(OC)c(OC)c2)cc(/C=C/c2ccc(OC)c(OC)c2)n1`, the Ratio in assay [3] is listed as 1.57. For the same compound, the outcome in assay [4] and in assay [5] was Active. In addition, the result in assay [6], in [7], in assay [8] and in [9] was inactive. Further, the inhibition entry in assay [10], in [11], in assay [12], in assay [13], in [14] and in assay [18] was “inactive” in each case. For the same compound, the inhibition entry in assay [19], in assay [20] and in assay [21] was “inactive” throughout. For the same compound, the fold change (FC) in assay [15] is 20; in assay [16] it was 1.1; in assay [17], 1.03. Further, the “growth inhibition (GI)” value in assay [1] and in [2] was “Dose-dependent effect” each time. Besides, the IC50 in assay [1] worked out at 38.5 µM; in [2] it was 46.4 µM.

Usually IC50 stands for the concentration needed to halve the response being measured.

Values taken from ChEMBL document CHEMBL2413001, “Exploring pyrimidine-substituted curcumin analogues: design, synthesis and effects on EGFR signaling” (Bioorg Med Chem, 2013).
